Published values from different studies.
Lines come from different studies, so protocols differ.
P2RX7: P2X purinoceptor 7 (P2RX7, Homo sapiens, UniProt Q99572)
IDE: Insulin-degrading enzyme (IDE, Homo sapiens, UniProt P14735)
KCNA5: Potassium voltage-gated channel subfamily A member 5 (KCNA5, Homo sapiens, UniProt P22460)

| Structure (SMILES) | target | observed | action | technique | IC50 [µM] |
| --- | --- | --- | --- | --- | --- |
| Sc1nnc(-c2ccccn2)o1 | P2RX7 | calcium signal | antagonist | – | 11.8 |
| O=C(O)CN(CCCc1ccccc1)CC(=O)N[C@@H](Cc1c[nH]cn1)C(=O)NCc1ccccc1 | IDE | enzyme activity | inhibitor | fluorescence | 0.4 |
| C[C@H]1C[C@@H](N2C(=N)N[C@](C)(c3cccc(Nc4ccc(C5CC5)nc4)c3Cl)CC2=O)CCO1 | KCNA5 | ion current | inhibitor | patch clamp | 4.62 |
| Cc1cc(Oc2ccc(NC(=O)c3sc(-c4ccccc4)nc3C)cc2)c2nncn2n1 | Hepatocyte growth factor receptor (MET, Homo sapiens, UniProt P08581) | enzyme activity | inhibitor | mobility shift | 0.88 |
| CC/C=C\C/C=C\C/C=C\C/C=C\C/C=C\CCCC(=O)O | POLE (Homo sapiens, UniProt Q07864) | enzyme activity | inhibitor | – | 35 |
| COC(=O)[C@H](Cc1c[nH]cn1)NC(=O)CN(CC(=O)O)Cc1ccncc1 | IDE | enzyme activity | inhibitor | fluorescence | 6.3 |
| COC(=O)c1ccc(NC(=O)NC2=CC(=O)CC(C)(C)C2)cc1 | crk3 (Leishmania mexicana, UniProt O15851) | enzyme activity | inhibitor | radiometric | 3.3 |
| CC(C)(C)n1nc(-c2cnc3cc(OC4CC4)ccc3c2)c(C(N)=O)c1N | Tyrosine-protein kinase JAK3 (JAK3, Homo sapiens, UniProt P52333) | cell-free assay | – | – | > 10 |
| CNC(=O)c1cc2c(Oc3ccc(NC(=O)C4(C(=O)Nc5ccc(F)cc5)CC4)cc3)ccnc2cc1OC | Hepatocyte growth factor receptor (MET, Homo sapiens, UniProt P08581, Y1230C) | enzyme activity | inhibitor | radiometric | 0.004 |
| CC(C)C[C@H]1CC(=O)N[C@@H](C)C(=O)N[C@@H](CCCCCC(=O)O)C(=O)N[C@@H](Cc2c[nH]c3ccccc23)C(=O)N1 | Histone deacetylase 3 (HDAC3, Homo sapiens, UniProt O15379) | enzyme activity | inhibitor | – | 0.6 |
| O=C(Nc1ccn(Cc2ccc(O)cc2C(F)(F)F)n1)c1c(F)cccc1F | KCNA5 | ion current | inhibitor | – | > 10 |
| COc1ccc(S(=O)(=O)N2Cc3cc(O)c(O)cc3CC2C(=O)NO)cc1 (stereo not drawn) | Interstitial collagenase (MMP1, Homo sapiens, UniProt P03956) | enzyme activity | inhibitor | – | 10 |
| CC(C)(C)OC(=O)N1CCC(C(=O)N[C@@H](Cc2ccc3ccccc3c2)C(=O)O)(c2ccccc2)CC1 | Gag-Pol polyprotein, integrase (gag-pol, Human immunodeficiency virus 1, UniProt P12497) | enzyme activity | inhibitor | TR-FRET | 90.3 |
| Cc1[nH]c(/C=C2\C(=O)Nc3ccc(S(=O)(=O)N(C)c4cccc(Cl)c4)cc32)c(C)c1C(=O)N1CCN(C)CC1 | Hepatocyte growth factor receptor, non-phosphorylated (MET, Homo sapiens, UniProt P08581) | enzyme activity | inhibitor | TR-FRET | 0.005 |
| O=C(O)CN(CC(=O)N[C@H](CO)Cc1c[nH]cn1)Cc1ccccc1 | IDE | enzyme activity | inhibitor | fluorescence | 4.1 |
| Cc1ccc(S(=O)(=O)Oc2ccccc2NC(=O)c2ccc3ncccc3c2)cc1 | P2RX7 | calcium signal | antagonist | – | 1.49 |
| CC(C)(C)OC(=O)[C@H](Cc1c[nH]cn1)NC(=O)CN(CCCc1ccccc1)CC(=O)O | IDE | enzyme activity | inhibitor | fluorescence | 0.4 |
| O=C(O)C1=CC(=C(c2ccc(O)c(C(=O)O)c2)c2ccc(O)c(C(=O)O)c2)C=CC1=O | Lysosomal acid lipase/cholesteryl ester hydrolase (LIPA, Homo sapiens, UniProt P38571) | enzyme activity | inhibitor | – | 1.34 |
